The target of assay [1] is Cyclin-dependent kinase 1 (Homo sapiens) (UniProt P06493). Nature of the assay: Inhibition of human recombinant CDC2 at 40 nM in presence of ATP by radiometric assay relative to control.
Assay [2] concerns the target T1, Serine/threonine-protein kinase Nek3 (Homo sapiens) (UniProt P51956).
T1 sequence (whole entry): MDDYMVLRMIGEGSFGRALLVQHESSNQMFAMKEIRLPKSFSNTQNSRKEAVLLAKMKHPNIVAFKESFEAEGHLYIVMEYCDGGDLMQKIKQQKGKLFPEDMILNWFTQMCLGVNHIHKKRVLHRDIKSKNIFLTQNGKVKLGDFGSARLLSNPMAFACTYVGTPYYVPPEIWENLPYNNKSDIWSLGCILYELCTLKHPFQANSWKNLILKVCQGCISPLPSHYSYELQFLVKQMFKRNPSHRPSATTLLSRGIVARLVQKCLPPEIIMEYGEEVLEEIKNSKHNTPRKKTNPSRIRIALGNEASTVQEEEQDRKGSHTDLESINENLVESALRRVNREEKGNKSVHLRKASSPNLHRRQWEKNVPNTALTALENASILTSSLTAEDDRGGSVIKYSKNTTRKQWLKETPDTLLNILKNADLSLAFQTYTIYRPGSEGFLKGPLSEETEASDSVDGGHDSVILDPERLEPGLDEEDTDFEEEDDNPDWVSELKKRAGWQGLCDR
Nature of the assay: Inhibition of human recombinant NEK3 at 500 nM in presence of ATP by radiometric assay relative to control.

Assay [3] concerns the target SRSF protein kinase 2 (Homo sapiens) (UniProt P78362). Nature of the assay: Inhibition of human recombinant SRPK2 at 500 nM in presence of ATP by radiometric assay relative to control.
In assay [4] the target is RAC-beta serine/threonine-protein kinase (Homo sapiens) (UniProt P31751). Nature of the assay: Inhibition of human recombinant AKT2 at 500 nM in presence of ATP by radiometric assay relative to control. The method in brief:
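Panel of 327 recombinant human kinases in radiometric activity assays, each screened in duplicate at a single inhibitor concentration; percent activity remaining relative to vehicle control, percent inhibition taken as 100 minus activity remaining.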

In assay [5] the target is Serine/threonine-protein kinase pim-1 (Homo sapiens) (UniProt P11309). Nature of the assay: Inhibition of human recombinant PIM1 at 500 nM related to control ULK1.
For assay [6], the target named is Ribosomal protein S6 kinase alpha-6 (Homo sapiens) (UniProt Q9UK32). Nature of the assay: Inhibition of human recombinant RSK4 at 15 nM related to control ULK1.
In assay [7] the target is Rho-associated protein kinase 2 (Homo sapiens) (UniProt O75116). Nature of the assay: Inhibition of human recombinant ROCK2 at 15 nM in presence of ATP by radiometric assay relative to control.
For assay [8], the target named is T2, Ephrin type-B receptor 4 (Homo sapiens) (UniProt P54760).
T2 sequence (whole entry): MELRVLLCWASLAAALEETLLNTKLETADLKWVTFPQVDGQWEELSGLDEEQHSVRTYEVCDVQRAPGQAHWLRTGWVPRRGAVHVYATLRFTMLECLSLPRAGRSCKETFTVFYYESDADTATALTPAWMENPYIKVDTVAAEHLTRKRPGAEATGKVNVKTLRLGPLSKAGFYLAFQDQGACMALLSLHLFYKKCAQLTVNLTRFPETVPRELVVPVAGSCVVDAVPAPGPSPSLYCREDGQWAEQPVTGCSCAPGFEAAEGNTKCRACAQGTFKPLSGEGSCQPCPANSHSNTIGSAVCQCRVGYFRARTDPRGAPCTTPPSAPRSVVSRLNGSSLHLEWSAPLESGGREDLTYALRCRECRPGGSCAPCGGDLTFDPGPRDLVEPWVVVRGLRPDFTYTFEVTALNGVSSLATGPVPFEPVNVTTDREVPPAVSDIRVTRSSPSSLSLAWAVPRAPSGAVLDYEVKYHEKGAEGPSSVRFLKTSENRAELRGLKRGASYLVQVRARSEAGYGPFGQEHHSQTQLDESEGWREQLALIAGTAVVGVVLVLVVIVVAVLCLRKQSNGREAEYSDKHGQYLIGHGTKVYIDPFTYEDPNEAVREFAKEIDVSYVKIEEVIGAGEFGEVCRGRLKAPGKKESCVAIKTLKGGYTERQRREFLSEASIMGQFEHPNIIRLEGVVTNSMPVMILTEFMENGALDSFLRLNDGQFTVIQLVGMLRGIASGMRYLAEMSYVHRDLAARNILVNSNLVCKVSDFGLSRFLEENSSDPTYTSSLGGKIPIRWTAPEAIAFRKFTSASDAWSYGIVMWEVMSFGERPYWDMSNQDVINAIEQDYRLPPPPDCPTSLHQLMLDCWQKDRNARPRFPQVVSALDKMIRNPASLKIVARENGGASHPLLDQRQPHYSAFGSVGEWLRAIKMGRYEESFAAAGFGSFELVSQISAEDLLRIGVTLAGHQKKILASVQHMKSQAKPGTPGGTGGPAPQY
Nature of the assay: Inhibition of human recombinant EphB4 at 15 nM related to control ULK1.

Assay [9] concerns the target Ribosomal protein S6 kinase alpha-5 (Homo sapiens) (UniProt O75582). Nature of the assay: Inhibition of human recombinant MSK1 at 15 nM related to control ULK1.

Usually inhibition stands for the percentage by which the read-out fell short of the control.

Chain of RAC-beta serine/threonine-protein kinase (Homo sapiens) (P31751 whole entry): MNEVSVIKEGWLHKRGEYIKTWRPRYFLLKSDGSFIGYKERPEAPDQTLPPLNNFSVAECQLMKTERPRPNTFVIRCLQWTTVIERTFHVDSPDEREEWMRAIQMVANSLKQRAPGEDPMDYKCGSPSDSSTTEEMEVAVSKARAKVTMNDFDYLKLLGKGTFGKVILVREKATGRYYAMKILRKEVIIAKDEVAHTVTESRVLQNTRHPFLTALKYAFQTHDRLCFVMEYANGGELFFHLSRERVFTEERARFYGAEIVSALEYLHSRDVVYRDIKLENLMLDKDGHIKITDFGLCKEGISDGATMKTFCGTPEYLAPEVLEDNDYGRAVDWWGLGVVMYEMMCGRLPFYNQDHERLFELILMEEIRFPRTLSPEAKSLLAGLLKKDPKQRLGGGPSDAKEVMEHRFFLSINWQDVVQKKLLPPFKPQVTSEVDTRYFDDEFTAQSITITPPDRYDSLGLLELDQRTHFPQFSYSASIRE
Chain of Ribosomal protein S6 kinase alpha-5 (Homo sapiens) (O75582 whole entry, looked up): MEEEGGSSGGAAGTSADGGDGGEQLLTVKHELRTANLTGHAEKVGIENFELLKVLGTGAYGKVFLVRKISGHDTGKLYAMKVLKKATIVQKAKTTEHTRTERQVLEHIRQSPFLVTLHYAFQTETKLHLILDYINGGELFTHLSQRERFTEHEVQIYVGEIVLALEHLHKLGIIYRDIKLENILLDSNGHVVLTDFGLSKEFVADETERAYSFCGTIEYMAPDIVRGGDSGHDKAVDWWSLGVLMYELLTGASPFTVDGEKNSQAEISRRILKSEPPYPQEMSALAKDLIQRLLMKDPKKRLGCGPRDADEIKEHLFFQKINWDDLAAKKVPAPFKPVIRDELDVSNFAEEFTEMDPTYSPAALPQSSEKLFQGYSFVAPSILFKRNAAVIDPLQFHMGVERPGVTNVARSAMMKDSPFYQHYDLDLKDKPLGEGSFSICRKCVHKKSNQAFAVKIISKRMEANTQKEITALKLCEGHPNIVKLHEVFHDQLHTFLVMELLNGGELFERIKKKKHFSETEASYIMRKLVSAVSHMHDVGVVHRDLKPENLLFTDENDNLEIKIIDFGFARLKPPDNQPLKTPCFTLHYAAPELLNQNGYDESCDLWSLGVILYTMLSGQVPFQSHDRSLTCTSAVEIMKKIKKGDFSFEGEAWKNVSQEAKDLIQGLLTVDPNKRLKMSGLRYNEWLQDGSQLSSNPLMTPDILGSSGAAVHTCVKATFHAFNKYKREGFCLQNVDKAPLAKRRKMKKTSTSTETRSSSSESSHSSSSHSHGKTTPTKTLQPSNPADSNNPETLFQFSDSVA
Chain of Rho-associated protein kinase 2 (Homo sapiens) (O75116 whole entry, looked up): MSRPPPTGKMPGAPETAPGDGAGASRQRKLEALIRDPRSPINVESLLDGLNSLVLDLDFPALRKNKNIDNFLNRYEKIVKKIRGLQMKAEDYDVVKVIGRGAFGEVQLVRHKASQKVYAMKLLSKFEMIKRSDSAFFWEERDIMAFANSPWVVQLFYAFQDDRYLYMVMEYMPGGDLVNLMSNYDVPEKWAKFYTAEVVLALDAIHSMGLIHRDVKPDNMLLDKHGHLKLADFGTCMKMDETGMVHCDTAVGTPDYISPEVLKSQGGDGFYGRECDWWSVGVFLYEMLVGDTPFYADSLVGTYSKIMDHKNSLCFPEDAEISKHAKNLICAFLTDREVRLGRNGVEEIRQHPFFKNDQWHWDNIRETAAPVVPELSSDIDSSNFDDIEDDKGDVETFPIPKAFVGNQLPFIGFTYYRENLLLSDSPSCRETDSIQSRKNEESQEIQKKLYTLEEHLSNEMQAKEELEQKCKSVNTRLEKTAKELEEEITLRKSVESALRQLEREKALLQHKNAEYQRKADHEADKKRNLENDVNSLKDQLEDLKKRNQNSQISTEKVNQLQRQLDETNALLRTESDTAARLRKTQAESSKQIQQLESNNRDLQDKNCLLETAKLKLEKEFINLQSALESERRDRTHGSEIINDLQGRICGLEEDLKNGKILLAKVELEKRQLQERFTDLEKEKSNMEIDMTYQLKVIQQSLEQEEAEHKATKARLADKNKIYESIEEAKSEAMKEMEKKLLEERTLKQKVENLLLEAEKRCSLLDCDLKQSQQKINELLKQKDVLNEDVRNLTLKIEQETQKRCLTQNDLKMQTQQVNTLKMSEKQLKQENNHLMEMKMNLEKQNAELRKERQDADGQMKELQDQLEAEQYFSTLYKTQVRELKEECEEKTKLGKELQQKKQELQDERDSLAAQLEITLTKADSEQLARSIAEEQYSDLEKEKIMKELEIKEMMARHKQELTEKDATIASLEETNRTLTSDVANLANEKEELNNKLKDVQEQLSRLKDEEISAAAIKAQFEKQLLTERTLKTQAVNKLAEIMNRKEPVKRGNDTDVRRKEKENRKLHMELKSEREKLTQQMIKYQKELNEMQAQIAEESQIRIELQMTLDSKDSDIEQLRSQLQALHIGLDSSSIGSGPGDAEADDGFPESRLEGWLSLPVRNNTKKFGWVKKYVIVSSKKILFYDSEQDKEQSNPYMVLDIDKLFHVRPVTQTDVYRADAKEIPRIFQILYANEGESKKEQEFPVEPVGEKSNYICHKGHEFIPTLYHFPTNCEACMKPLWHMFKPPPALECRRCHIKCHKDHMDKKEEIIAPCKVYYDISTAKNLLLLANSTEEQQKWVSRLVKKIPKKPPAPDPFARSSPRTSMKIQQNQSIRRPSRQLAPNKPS
Chain of Ribosomal protein S6 kinase alpha-6 (Homo sapiens) (Q9UK32 whole entry): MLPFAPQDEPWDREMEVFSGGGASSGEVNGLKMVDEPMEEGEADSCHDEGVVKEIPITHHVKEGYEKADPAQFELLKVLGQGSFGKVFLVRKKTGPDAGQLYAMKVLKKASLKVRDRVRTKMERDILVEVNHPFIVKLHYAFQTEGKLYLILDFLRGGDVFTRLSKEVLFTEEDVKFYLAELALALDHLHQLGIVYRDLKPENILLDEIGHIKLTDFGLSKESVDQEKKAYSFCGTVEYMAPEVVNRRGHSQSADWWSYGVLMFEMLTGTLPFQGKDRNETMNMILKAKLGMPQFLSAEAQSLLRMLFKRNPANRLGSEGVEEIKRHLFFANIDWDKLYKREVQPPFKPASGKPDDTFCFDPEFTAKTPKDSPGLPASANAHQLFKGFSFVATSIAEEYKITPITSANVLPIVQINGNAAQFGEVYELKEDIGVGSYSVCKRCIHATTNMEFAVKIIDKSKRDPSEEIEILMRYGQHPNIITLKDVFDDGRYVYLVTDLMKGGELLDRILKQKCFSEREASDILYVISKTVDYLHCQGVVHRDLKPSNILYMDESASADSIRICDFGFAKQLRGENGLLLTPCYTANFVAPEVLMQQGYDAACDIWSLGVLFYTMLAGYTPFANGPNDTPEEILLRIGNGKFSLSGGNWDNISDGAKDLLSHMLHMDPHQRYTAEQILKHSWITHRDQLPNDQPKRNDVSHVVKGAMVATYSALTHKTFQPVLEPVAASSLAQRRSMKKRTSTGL
Chain of SRSF protein kinase 2 (Homo sapiens) (P78362 whole entry, looked up): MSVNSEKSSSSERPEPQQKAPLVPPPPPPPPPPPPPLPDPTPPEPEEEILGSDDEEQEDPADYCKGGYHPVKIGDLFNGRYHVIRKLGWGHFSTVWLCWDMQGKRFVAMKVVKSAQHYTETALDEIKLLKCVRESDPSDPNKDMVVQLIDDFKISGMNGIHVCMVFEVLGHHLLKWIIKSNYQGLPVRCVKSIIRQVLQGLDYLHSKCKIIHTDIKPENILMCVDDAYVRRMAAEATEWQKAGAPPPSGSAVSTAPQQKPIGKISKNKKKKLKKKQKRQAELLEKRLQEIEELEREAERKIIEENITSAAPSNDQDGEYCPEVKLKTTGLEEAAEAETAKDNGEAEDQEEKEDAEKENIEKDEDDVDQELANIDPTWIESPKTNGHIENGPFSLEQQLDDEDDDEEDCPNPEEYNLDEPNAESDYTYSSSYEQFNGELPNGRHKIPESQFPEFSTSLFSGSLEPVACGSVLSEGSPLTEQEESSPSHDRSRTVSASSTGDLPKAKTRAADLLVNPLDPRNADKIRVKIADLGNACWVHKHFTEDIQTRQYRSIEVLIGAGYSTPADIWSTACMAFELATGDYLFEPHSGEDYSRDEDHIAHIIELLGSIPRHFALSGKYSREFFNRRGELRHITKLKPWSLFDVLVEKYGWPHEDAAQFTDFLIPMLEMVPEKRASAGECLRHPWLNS
Chain of Serine/threonine-protein kinase pim-1 (Homo sapiens) (P11309 whole entry, looked up): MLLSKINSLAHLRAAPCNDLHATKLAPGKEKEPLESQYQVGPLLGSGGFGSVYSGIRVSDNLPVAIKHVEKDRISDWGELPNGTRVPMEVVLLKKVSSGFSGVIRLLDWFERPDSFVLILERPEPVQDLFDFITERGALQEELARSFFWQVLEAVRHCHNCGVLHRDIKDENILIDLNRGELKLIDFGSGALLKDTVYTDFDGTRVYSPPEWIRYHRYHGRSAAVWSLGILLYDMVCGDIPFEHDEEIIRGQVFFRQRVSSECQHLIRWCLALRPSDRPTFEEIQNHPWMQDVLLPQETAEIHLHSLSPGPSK
Chain of Cyclin-dependent kinase 1 (Homo sapiens) (P06493 whole entry, looked up): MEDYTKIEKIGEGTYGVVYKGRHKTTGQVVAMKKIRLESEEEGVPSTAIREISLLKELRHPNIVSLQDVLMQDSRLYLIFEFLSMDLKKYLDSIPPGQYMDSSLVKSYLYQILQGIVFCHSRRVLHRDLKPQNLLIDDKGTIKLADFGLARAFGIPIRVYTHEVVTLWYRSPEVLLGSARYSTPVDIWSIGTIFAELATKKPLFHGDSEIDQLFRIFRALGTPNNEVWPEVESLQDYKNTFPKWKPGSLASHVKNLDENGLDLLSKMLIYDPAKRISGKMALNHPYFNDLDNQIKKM

With `O=C(N[C@@H](C1CC1)C(F)(F)F)c1cc(-c2cnn3cc(-c4ccc(F)cc4)cnc23)cs1`, the inhibition in [1] was determined as 45%.
Take `CNC(=O)c1ccccc1Oc1nc(Nc2cc(OC)c(OC)c(OC)c2)ncc1Br`: the inhibition in assay [2] is 7%; in assay [3] it was 5%; in [4], 7%. Moreover, the fold change (FC) in [5] came to 0.03.
In the case of `CC(C)[C@H](NC(=O)c1cc(-c2cnn3cc(-c4ccc(OCCN5CCCCC5)cc4)cnc23)cs1)C(F)(F)F`, the figures for the fold change (FC) in assay [6], in assay [8] and in [9] were 0, 0.03 and 0.02, respectively. The inhibition in [7] stood at 0%.

For the origin of these results see ChEMBL document CHEMBL5653631, “A Potent and Selective ULK1 Inhibitor Suppresses Autophagy and Sensitizes Cancer Cells to Nutrient Stress” (iScience, 2018).
